Data reported in ChEMBL document CHEMBL3286310, “Synthesis and biological evaluation of novel N-aryl maleimide derivatives clubbed with α-hydroxyphosphonates” (2014).
Values after ≈ are worked out from the molar mass of the structure shown.

Experiments:
Assay type in all cases: functional
Bacillus subtilis [1] = assay: Antimicrobial activity against Bacillus subtilis NCIM 2250 at 100 ug/disc after 24 hrs by agar cup plate method; details: NCIM 2250, 24 h, read-out: DIZ
Outline: (§1)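 Agar cup plate diffusion with bacterial inocula reseeded in Mueller-Hinton broth for 24 h at 37 °C. Compounds diluted in DMF, with DMF alone as control and streptomycin as standard. Inhibition-zone diameter read by caliper, each zone measured three times and averaged.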

Escherichia coli [2] = assay: Antimicrobial activity against Escherichia coli ATCC 25922 at 100 ug/disc after 24 hrs by agar cup plate method; details: ATCC 25922, 24 h, read-out: DIZ; outline: as §1
Candida albicans [3] = assay: Antimicrobial activity against Candida albicans MTCC 277 at 100 ug/disc after 48 hrs by agar cup plate method; details: MTCC 277, 48 h, read-out: DIZ
Outline: (§2)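 Agar cup plate diffusion with fungal inocula reseeded in Czapek Dox broth for 48 h at 25 °C. Compounds diluted in DMF, with DMF alone as control and griseofulvin as standard. Inhibition-zone diameter read by caliper, each zone measured three times and averaged.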

Candida tropicalis [4] = assay: Antimicrobial activity against Candida tropicalis MTCC 184 at 100 ug/disc after 48 hrs by agar cup plate method; details: MTCC 184, 48 h, read-out: DIZ; outline: as §2
Aspergillus niger [5] = assay: Antimicrobial activity against Aspergillus niger MCIM 545 at 100 ug/disc after 48 hrs by agar cup plate method; details: MCIM 545, 48 h, read-out: DIZ; outline: as §2
Aspergillus clavatus [6] = assay: Antimicrobial activity against Aspergillus clavatus MTCC 1323 at 100 ug/disc after 48 hrs by agar cup plate method; details: MTCC 1323, 48 h, read-out: DIZ; outline: as §2
Bacillus subtilis [7] = assay: Antimicrobial activity against Bacillus subtilis NCIM 2250 after 24 hrs by NCCLS M7-A5 method; details: NCIM 2250, 24 h
Outline: (§3)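 MIC by agar dilution on Mueller-Hinton agar plates, following NCCLS M7-A5. MIC was taken as the lowest concentration with no visible growth after 24 h incubation at 37 °C.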

Escherichia coli [8] = assay: Antimicrobial activity against Escherichia coli ATCC 25922 after 24 hrs by NCCLS M7-A5 method; details: ATCC 25922, 24 h; outline: as §3
Candida albicans [9] = assay: Antimicrobial activity against Candida albicans MTCC 277 after 24 hrs by NCCLS M7-A5 method; details: MTCC 277, 24 h; outline: as §3
Candida tropicalis [10] = assay: Antimicrobial activity against Candida tropicalis MTCC 184 after 24 hrs by NCCLS M7-A5 method; details: MTCC 184, 24 h; outline: as §3
Aspergillus niger [11] = assay: Antimicrobial activity against Aspergillus niger MCIM 545 after 24 hrs by NCCLS M7-A5 method; details: MCIM 545, 24 h; outline: as §3
Aspergillus clavatus [12] = assay: Antimicrobial activity against Aspergillus clavatus MTCC 1323 after 24 hrs by NCCLS M7-A5 method; details: MTCC 1323, 24 h; outline: as §3

SMILES	zone of inhibition at 100 µg/disc (Bacillus subtilis [1])	zone of inhibition at 100 µg/disc (Escherichia coli [2])	zone of inhibition at 100 µg/disc (Candida albicans [3])	zone of inhibition at 100 µg/disc (Candida tropicalis [4])	zone of inhibition at 100 µg/disc (Aspergillus niger [5])	zone of inhibition at 100 µg/disc (Aspergillus clavatus [6])	MIC (Bacillus subtilis [7])	MIC (Escherichia coli [8])	MIC (Candida albicans [9])	MIC (Candida tropicalis [10])	MIC (Aspergillus niger [11])	MIC (Aspergillus clavatus [12])
CCOP(=O)(OCC)C(O)C1=C(N(C)C)C(=O)N(c2ccccc2Cl)C1=O (stereo unspecified)	13.6 mm	15.4 mm	15.1 mm	16.2 mm	16.6 mm	16.8 mm	20 µg/mL (≈ 48 µM)	15 µg/mL (≈ 36 µM)	20 µg/mL (≈ 48 µM)	20 µg/mL (≈ 48 µM)	15 µg/mL (≈ 36 µM)	15 µg/mL (≈ 36 µM)
COC1=CC(=O)C[C@@H](C)[C@]12Oc1c(Cl)c(OC)cc(OC)c1C2=O [GRISEOFULVIN]	–	–	16.8 mm	17.3 mm	16.9 mm	17.6 mm	–	–	5 µg/mL (≈ 14.2 µM)	5 µg/mL (≈ 14.2 µM)	5 µg/mL (≈ 14.2 µM)	5 µg/mL (≈ 14.2 µM)
CCOP(=O)(OCC)C(O)C1=C(N(C)C)C(=O)N(c2cccc(Cl)c2)C1=O (stereo unspecified)	15.8 mm	13.5 mm	16.6 mm	17.1 mm	13.6 mm	16.2 mm	10 µg/mL (≈ 24 µM)	20 µg/mL (≈ 48 µM)	10 µg/mL (≈ 24 µM)	10 µg/mL (≈ 24 µM)	25 µg/mL (≈ 60 µM)	20 µg/mL (≈ 48 µM)
CN[C@@H]1[C@H](O[C@H]2[C@H](O[C@H]3[C@H](O)[C@@H](O)[C@H](N=C(N)N)[C@@H](O)[C@@H]3N=C(N)N)O[C@@H](C)[C@]2(O)C=O)O[C@@H](CO)[C@H](O)[C@H]1O [STREPTOMYCIN]	16.2 mm	16.4 mm	–	–	–	–	5 µg/mL (≈ 8.6 µM)	5 µg/mL (≈ 8.6 µM)	–	–	–	–
CCOP(=O)(OCC)C(O)C1=C(N(C)C)C(=O)N(c2ccccc2)C1=O (stereo unspecified)	13.4 mm	13.2 mm	–	16.1 mm	–	16.3 mm	25 µg/mL (≈ 65.4 µM)	20 µg/mL (≈ 52.3 µM)	–	20 µg/mL (≈ 52.3 µM)	–	20 µg/mL (≈ 52.3 µM)
CCOP(=O)(OCC)C(O)C1=C(N(C)C)C(=O)N(c2ccc(F)cc2)C1=O (stereo unspecified)	15.6 mm	15.8 mm	16.5 mm	16.7 mm	16.4 mm	17.3 mm	10 µg/mL (≈ 25 µM)	10 µg/mL (≈ 25 µM)	15 µg/mL (≈ 37.5 µM)	15 µg/mL (≈ 37.5 µM)	15 µg/mL (≈ 37.5 µM)	10 µg/mL (≈ 25 µM)
CCOP(=O)(OCC)C(O)C1=C(N(C)C)C(=O)N(c2cccc(C(F)(F)F)c2)C1=O (stereo unspecified)	15.4 mm	15.7 mm	15.2 mm	17.2 mm	16.6 mm	17.4 mm	15 µg/mL (≈ 33.3 µM)	10 µg/mL (≈ 22.2 µM)	20 µg/mL (≈ 44.4 µM)	10 µg/mL (≈ 22.2 µM)	15 µg/mL (≈ 33.3 µM)	10 µg/mL (≈ 22.2 µM)
CCOP(=O)(OCC)C(O)C1=C(N(C)C)C(=O)N(c2ccc(Cl)cc2)C1=O (stereo unspecified)	–	13.4 mm	–	15.9 mm	15.8 mm	–	–	25 µg/mL (≈ 60 µM)	–	25 µg/mL (≈ 60 µM)	20 µg/mL (≈ 48 µM)	–
CCOP(=O)(OCC)C(O)C1=C(N(C)C)C(=O)N(c2ccc(Br)cc2)C1=O (stereo unspecified)	15.1 mm	13.1 mm	13.8 mm	16.8 mm	15.5 mm	16.4 mm	20 µg/mL (≈ 43.4 µM)	25 µg/mL (≈ 54.2 µM)	25 µg/mL (≈ 54.2 µM)	15 µg/mL (≈ 32.5 µM)	20 µg/mL (≈ 43.4 µM)	20 µg/mL (≈ 43.4 µM)
